From PubChem BioAssay
sPLA2-III inh: Blocks human group III sPLA2 activity; 370,000 tested, 0.56% active; AID 743126; QFRET BODIPY PC-A2 liposome hydrolysis, fluorescence; inhibition, % at 12.2 µM; Q9NZ20;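 active means inhibition above mean plus 3 SD of compounds lying within the high and low control bounds, cut at about 19% in these data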;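 further: 0% = median of test compound wells and 100% = no enzyme DMSO wells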
PLC-gamma1 inh: blocks human PLC-gamma1 enzyme activity; P19174; 370,000 tested, 0.84% active; purified PLC-gamma1, fluorogenic substrate, fluorescence; inhibition, % at 12.2 µM; AID 720700; in the data active means inhibition above about 9.5%
ARFGAP1 inh: inhibits rat ARF GTPase activating protein 1; Arfgap1-stimulated ARF1 GTP hydrolysis, GDP FP detection; inhibition, % at 16.5 µM; 360,000 tested, 0.26% active; AID 651572;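 active means inhibition above a per-plate limit, mean inhibition of low control wells plus 3 SD, cut at about 25% in these data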;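 further: 0% = DMSO wells with enzyme and 100% = wells lacking Arfgap1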
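Material: rat Arfgap1 GAP domain (His6, aa 1-136), purified enzyme. Also added: human ARF1(Δ1-17)-GTP substrate. Compound dosing: 16.5 µM single point, 1.26% DMSO. Timing: enzyme reaction 120 min at 25 °C after 20 min preincubation. Signal: GDP detection by fluorescence polarization. Read-out basis: percent inhibition of GAP-stimulated GDP formation, scaled between DMSO and no-Arfgap1 medians.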
ASAP1 GAP inh: ASAP1 ArfGAP inhibition; Q9ULH1; ASAP1-stimulated ARF1 GTP hydrolysis, GDP FP detection; inhibition, % at 16.5 µM; 360,000 tested, 0.19% active; in the data active means inhibition above about 25%;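 further: 0% = vehicle with enzyme and substrate and 100% = no enzyme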
PLCb3 inh: blocks human PLC-beta3 enzyme activity; Q01970; Purified PLC-beta3, fluorogenic substrate, fluorescence; inhibition, % at 12.2 µM; 370,000 tested, 0.18% active; in the data active means inhibition above about 11%;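 further: 0% = median of compound wells on plate and 100% = full blocker control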
sPLA2 confirm: human GIII-sPLA2 inhibition, confirmation; shares compounds with sPLA2-III inh; recombinant hGIII-sPLA2, BODIPY PC-A2 QFRET fluorescence; inhibition, % at 12.2 µM; 2,000 tested, 34% active;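 active means mean inhibition across triplicates above the hit cutoff set in the earlier primary screen, cut at about 19% in these data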;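 further: 0% = enzyme with DMSO and 100% = DMSO wells lacking enzyme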
BODIPY interf: counter-screen for HGIII-sPLA2 inhibitors: 535nm fluorescence interference; shares compounds with sPLA2-III inh; BODIPY FL product fluorescence interference, QFRET; 2,000 tested, 8.5% active; AID 743282; inhibition, % at 12.2 µM;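 active means average inhibition above the solvent-only control mean plus 3 SD, cut at about 6% in these data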;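 further: 0% = DMSO with substrate plus product and 100% = DMSO with substrate alone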
535nm interf DR: counter-screen for HGIII-sPLA2 inhibitors: 535nm fluorescence interference, dose response | shares compounds with sPLA2-III inh | AID 743455 | 240 tested, under 10 active | IC50, µM | BODIPY FL product fluorescence interference, cell-free;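 active means IC50 at or below 10 µM; inactive means IC50 above 10 µM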
* hit, by the source's call; x = no result given. The list is not random: actives were taken first. Their share in the collection is about 1.9%.

SMILES	sPLA2-III inh	PLC-gamma1 inh	ARFGAP1 inh	ASAP1 GAP inh	PLCb3 inh	sPLA2 confirm	BODIPY interf	others
CC(=O)NC(c1ccc(Cl)cc1Cl)c1ccc2cccnc2c1O (stereo not given)	19*	-14	-2	-1	-23	23*	-9
CN(C)c1ccc(NC(=O)Cn2cc3c(n2)CCCC3)cc1	21*	3	6	-13	-2	17	-3
COc1ccc(NC(=S)NC(=O)/C=C/c2ccc(F)cc2)cc1	-1	3	-15	-13	0	x	x
NNc1nc(-c2ccccc2)c2cc(Cl)ccc2n1	19*	-81	-5	-1	-121	26*	4
Cc1ccc(OCC(=O)Nc2cccc(S(=O)(=O)N3CCCC3)c2)cc1C	-19	-3	-2	-3	-1	x	x
COC(=O)c1ccc2nc(C3CCCCC3)c(Cc3ccccc3OC)n2c1	0	-22	5	14	-33	x	x
CNc1nc(-c2ccccc2)nc(-c2ccccc2)c1C#N	20*	3	8	3	0	-4	-5
O=C(NCCc1ccncc1)Nc1ccc(Cl)cc1	4	5	0	3	7	x	x
COc1ccc(C=C2NC(=S)NC2=O)cc1	25*	4	5	10	-3	11	-3
O=C(NC1CCCCN(Cc2ccc(Cl)cc2)C1=O)C1C2CC3CC(C2)CC1C3 (stereo not given)	4	-1	x	x	0	x	x
C#CCCCN([C@H](C(=O)OC)C(C)C)S(=O)(=O)c1ccccc1Br	3	2	x	x	4	x	x
O=C(c1sccc1Cl)N1CCC(n2nnc3ncccc32)CC1	-1	0	x	x	-1	x	x
CCN(C(=O)CCNC(=O)Cn1cnc2ccccc2c1=O)c1cccc(Cl)c1	10	2	-1	9	-7	x	x
O=[N+]([O-])c1ccc(Cl)cc1N/N=C/c1ccncc1	20*	1	5	-1	-6	9	1
CC(C)(C)NC(=S)NCCc1ccccc1	20*	-1	-5	1	3	24*	-5
COc1ccccc1N1CCN(C(=O)c2cc3c(C)nn(-c4ccccc4)c3s2)CC1	1	-1	x	x	-4	x	x
C[C@@H]1CN([C@H](C)CO)C(=O)CCCn2nncc2CO[C@H]1CN(C)C(=O)c1ccc(N2CCN(C)CC2)cc1	19*	0	-1	0	-2	-7	-12
Cc1ccc(Cn2c(=O)c3c(nc4n3CCCN4Cc3ccccc3)n(C)c2=O)cc1	73*	4	-6	-4	10	7	-17
O=C(NC(=S)NCc1cccnc1)c1ccc([N+](=O)[O-])cc1	4	-2	-9	-6	2	x	x
N#Cc1cc(F)cc(OC[C@@H](O)CN2CCC(C(O)(c3ccccc3)c3ccccc3)CC2)c1	-25	2	x	x	-11	x	x
CC(C)C[C@H]1COc2cccc(F)c2S(=O)(=O)N1Cc1cn(CCC2OCCO2)nn1	1	1	x	x	-1	x	x
O=C(CC(=O)N/N=C/c1ccccc1O)NCc1cccnc1	19*	-57	-1	5	-58	-4	-4
CC(C1=CCCCC1)c1cnn(C)c1 (stereo not given)	2	2	x	x	0	x	x
CCc1ccc(Nc2n[n+](-c3ccccc3)c(-c3ccc(N(CC)CC)cc3)s2)cc1	23*	-105	0	-2	-149	-22	-50
CCCNC(=O)c1cc2cc([N+](=O)[O-])ccc2s1	-1	1	5	6	-2	x	x
SMILES	sPLA2-III inh	PLC-gamma1 inh	ARFGAP1 inh	ASAP1 GAP inh	PLCb3 inh	sPLA2 confirm	BODIPY interf	others
COC(=O)C1CN(Cc2ccccc2)CCS(=O)(=O)N1Cc1cn(Cc2cccc(Cl)c2)nn1 (stereo not given)	-2	2	x	x	1	x	x
C=CCNC(=S)NNC(=O)c1cccn(Cc2ccc(Cl)c(Cl)c2)c1=O	25*	-17	3	-11	-19	31*	-5	535nm interf DR=>122
Cc1cc(OCC(=O)Nc2ccncc2)ccc1Cl	0	1	-1	5	-3	x	x
O=C(NNC(=O)c1cc2ccccc2cc1O)Nc1ccc(Br)cc1	31*	-57	-4	-6	-80	31*	6.2*
NCCN1CCN(S(=O)(=O)c2ccc3c(c2)CCN3C(=O)C2CCC2)CC1	2	0	x	x	1	x	x
O=C(NNC(=S)NC(=O)c1ccccc1[N+](=O)[O-])c1ccccc1Cl	36*	4	-5	-2	-1	31*	-1	535nm interf DR=>122
Cc1ccc(C(=O)COc2nc(C)cc(C)c2C#N)cc1	5	3	22	-10	-2	x	x
O=C(Nc1ccc2oc(-c3ccccc3)nc2c1)c1ccc2c(c1)OCCO2	-8	-44	-3	-1	-61	x	x
O=[N+]([O-])c1cc(Cl)cc(/C=N/NC(=S)Nc2ccc(S(=O)(=O)N3CCOCC3)cc2)c1O	69*	-20	0	7	-32	70*	19*
COC(=O)[C@]12C[C@H](CC(=O)NCCCN3CCCC3=O)C(=O)N(Cc3ccc4c(c3)OCO4)C1=C[C@H](COCc1ccccc1)O[C@@H]2C	2	1	-1	9	0	x	x
Cc1cnc(C)c(Nc2nc(C(N)Cc3ccc(Cl)cc3)cs2)n1 (stereo not given)	25*	-3	2	9	-20	2	-16
CN(C(=O)c1cccc(NC(=O)Cc2ccc(NC(=O)C3CCN(C(=O)CCc4ccccc4)CC3)cc2)c1)C1CCCC1	-41	-2	4	-4	2	x	x
CCCCCCCCN1C(=O)[C@@H](CC(=O)NCc2cccs2)C[C@@]2(C(=O)OC)C1=C[C@H](COCc1ccccc1)O[C@@H]2C	-6	1	x	x	-6	x	x
COc1ccc(NC(=O)NNC(=O)c2ccc3ccccc3c2O)c(OC)c1	32*	-66	6	-2	-109	34*	5	535nm interf DR=>122
CCN(CC)S(=O)(=O)c1ccc(Cl)c(NC(=O)COc2ccc3c(C)cc(=O)oc3c2)c1	21*	0	13	7	-1	-2	-12
COc1ccc(NC(=O)c2ccccc2NC(=O)c2ccccc2C(=O)O)c(OC)c1	22*	-16	-3	9	-37	0	-1
CCOc1cc(NC(=S)NCc2ccccc2)c(OCC)cc1NC(=O)C(C)C	20*	5	0	0	-4	29*	-6	535nm interf DR=>122
Cc1cc2nc(-c3ccc(=O)[nH]c3)n(C)c2cc1C	-9	-21	1	-12	-33	x	x
Nc1[nH]c(C(=O)c2ccccc2)c(-c2ccc3ccccc3c2)c1C(=O)NCc1ccc(F)cc1	-8	-9	4	-6	-10	x	x
COc1ccc(C(=S)Nc2ccc(N(C)C)cc2)cc1	23*	-28	1	-5	-40	26*	5
Oc1c(CN2CCCCC2)ccc2cccnc12	21*	-6	-1	-6	-4	1	-44
